Assays:
[1] = Cytotoxicity against human HepG2.2.15 cells assessed as cell death after 9 days by MTT assay; assay type: cell-based, HepG2 2.2.15
In short: (§1)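 HepG2.2.15 cells (MEM, 10% FBS, 380 µg/ml G418, 37 °C, 5% CO2) seeded at 1×10^5 cells/ml, cultured 24 h, then exposed to various drug concentrations; drug-containing medium renewed every 3 d. OD read at 450 nm after 9 days; percent cell death calculated; CC50 = concentration killing 50% of cells. Means of at least two experiments.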

[2] = test system: Hepatitis B virus; assay: Antiviral activity against Hepatitis B virus infected in human HepG2.2.15 cells assessed as inhibition of HBsAg secretion by ELISA; assay type: functional, organism-based; conditions: HepG2 2.2.15
In short: (§2)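 HepG2.2.15 cells (MEM, 10% FBS, 380 µg/ml G418) seeded at 1×10^5 cells/ml, held 24 h at 37 °C, then treated with various drug concentrations; medium with drug renewed every 3 d for up to 9 d. Culture medium sampled on days 3, 6 and 9, stored at -20 °C, and assayed for secreted antigen. Lamivudine as positive control; IC50 = 50% inhibition of secretion; means of at least two experiments.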

[3] = Selectivity index, ratio of CC50 for human HepG2.2.15 cells to IC50 for Hepatitis B virus infected in human HepG2.2.15 cells assessed as inhibition of HBsAg secretion; assay type: functional
In short: (§3)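 Selectivity index computed as CC50/IC50, with CC50 from cell death of HepG2.2.15 cells after 9 days of treatment (OD 450 nm) and IC50 from 50% inhibition of HBeAg or HBsAg secretion in the same cells; medium with drug renewed every 3 d.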

[4] = test system: Hepatitis B virus; assay: Antiviral activity against Hepatitis B virus infected in human HepG2.2.15 cells assessed as inhibition of HBeAg secretion by ELISA; assay type: functional, organism-based; conditions: HepG2 2.2.15; in short: as §2
[5] = Selectivity index, ratio of CC50 for human HepG2.2.15 cells to IC50 for Hepatitis B virus infected in human HepG2.2.15 cells assessed as inhibition of HBeAg secretion; assay type: functional; in short: as §3
[6] = test system: Hepatitis B virus; assay: Antiviral activity against Hepatitis B virus infected in human HepG2.2.15 cells assessed as inhibition of HBsAg secretion at 300 uM after 3 days by ELISA; assay type: functional; conditions: HepG2 2.2.15, 72 h; in short: as §2
[7] = test system: Hepatitis B virus; assay: Antiviral activity against Hepatitis B virus infected in human HepG2.2.15 cells assessed as inhibition of HBsAg secretion at 150 uM after 3 days by ELISA; assay type: functional; conditions: HepG2 2.2.15, 72 h; in short: as §2
[8] = test system: Hepatitis B virus; assay: Antiviral activity against Hepatitis B virus infected in human HepG2.2.15 cells assessed as inhibition of HBsAg secretion at 75 uM after 3 days by ELISA; assay type: functional; conditions: HepG2 2.2.15, 72 h; in short: as §2
[9] = test system: Hepatitis B virus; assay: Antiviral activity against Hepatitis B virus infected in human HepG2.2.15 cells assessed as inhibition of HBsAg secretion at 37.5 uM after 3 days by ELISA; assay type: functional; conditions: HepG2 2.2.15, 72 h; in short: as §2
[10] = test system: Hepatitis B virus; assay: Antiviral activity against Hepatitis B virus infected in human HepG2.2.15 cells assessed as inhibition of HBsAg secretion at 300 uM after 6 days by ELISA; assay type: functional; conditions: HepG2 2.2.15, 144 h; in short: as §2
[11] = test system: Hepatitis B virus; assay: Antiviral activity against Hepatitis B virus infected in human HepG2.2.15 cells assessed as inhibition of HBsAg secretion at 150 uM after 6 days by ELISA; assay type: functional; conditions: HepG2 2.2.15, 144 h; in short: as §2
[12] = test system: Hepatitis B virus; assay: Antiviral activity against Hepatitis B virus infected in human HepG2.2.15 cells assessed as inhibition of HBsAg secretion at 75 uM after 6 days by ELISA; assay type: functional; conditions: HepG2 2.2.15, 144 h; in short: as §2
[13] = test system: Hepatitis B virus; assay: Antiviral activity against Hepatitis B virus infected in human HepG2.2.15 cells assessed as inhibition of HBsAg secretion at 37.5 uM after 6 days by ELISA; assay type: functional; conditions: HepG2 2.2.15, 144 h; in short: as §2
[14] = test system: Hepatitis B virus; assay: Antiviral activity against Hepatitis B virus infected in human HepG2.2.15 cells assessed as inhibition of HBsAg secretion at 300 uM after 9 days by ELISA; assay type: functional; conditions: HepG2 2.2.15, 216 h; in short: as §2
[15] = test system: Hepatitis B virus; assay: Antiviral activity against Hepatitis B virus infected in human HepG2.2.15 cells assessed as inhibition of HBsAg secretion at 150 uM after 9 days by ELISA; assay type: functional; conditions: HepG2 2.2.15, 216 h; in short: as §2
[16] = test system: Hepatitis B virus; assay: Antiviral activity against Hepatitis B virus infected in human HepG2.2.15 cells assessed as inhibition of HBsAg secretion at 75 uM after 9 days by ELISA; assay type: functional; conditions: HepG2 2.2.15, 216 h; in short: as §2
[17] = test system: Hepatitis B virus; assay: Antiviral activity against Hepatitis B virus infected in human HepG2.2.15 cells assessed as inhibition of HBsAg secretion at 37.5 uM after 9 days by ELISA; assay type: functional; conditions: HepG2 2.2.15, 216 h; in short: as §2
[18] = test system: Hepatitis B virus; assay: Antiviral activity against Hepatitis B virus infected in human HepG2.2.15 cells assessed as cell survival at 300 uM after 9 days (reference value: 100%); assay type: functional; conditions: HepG2 2.2.15, 216 h; in short: as §1
[19] = test system: Hepatitis B virus; assay: Antiviral activity against Hepatitis B virus infected in human HepG2.2.15 cells assessed as cell survival at 150 uM after 9 days (reference value: 100%); assay type: functional; conditions: HepG2 2.2.15, 216 h; in short: as §1
[20] = test system: Hepatitis B virus; assay: Antiviral activity against Hepatitis B virus infected in human HepG2.2.15 cells assessed as cell survival at 75 uM after 9 days (reference value: 100%); assay type: functional; conditions: HepG2 2.2.15, 216 h; in short: as §1
[21] = test system: Hepatitis B virus; assay: Antiviral activity against Hepatitis B virus infected in human HepG2.2.15 cells assessed as cell survival at 37.5 uM after 9 days (reference value: 100%); assay type: functional; conditions: HepG2 2.2.15, 216 h; in short: as §1
[22] = test system: Hepatitis B virus; assay: Antiviral activity against Hepatitis B virus infected in human HepG2.2.15 cells assessed as inhibition of HBeAg secretion at 300 uM after 3 days by ELISA; assay type: functional; conditions: HepG2 2.2.15, 72 h; in short: as §2
[23] = test system: Hepatitis B virus; assay: Antiviral activity against Hepatitis B virus infected in human HepG2.2.15 cells assessed as inhibition of HBeAg secretion at 150 uM after 3 days by ELISA; assay type: functional; conditions: HepG2 2.2.15, 72 h; in short: as §2
[24] = test system: Hepatitis B virus; assay: Antiviral activity against Hepatitis B virus infected in human HepG2.2.15 cells assessed as inhibition of HBeAg secretion at 75 uM after 3 days by ELISA; assay type: functional; conditions: HepG2 2.2.15, 72 h; in short: as §2
[25] = test system: Hepatitis B virus; assay: Antiviral activity against Hepatitis B virus infected in human HepG2.2.15 cells assessed as inhibition of HBeAg secretion at 37.5 uM after 3 days by ELISA; assay type: functional; conditions: HepG2 2.2.15, 72 h; in short: as §2
[26] = test system: Hepatitis B virus; assay: Antiviral activity against Hepatitis B virus infected in human HepG2.2.15 cells assessed as inhibition of HBeAg secretion at 300 uM after 6 days by ELISA; assay type: functional; conditions: HepG2 2.2.15, 144 h; in short: as §2
[27] = test system: Hepatitis B virus; assay: Antiviral activity against Hepatitis B virus infected in human HepG2.2.15 cells assessed as inhibition of HBeAg secretion at 150 uM after 6 days by ELISA; assay type: functional; conditions: HepG2 2.2.15, 144 h; in short: as §2
[28] = test system: Hepatitis B virus; assay: Antiviral activity against Hepatitis B virus infected in human HepG2.2.15 cells assessed as inhibition of HBeAg secretion at 75 uM after 6 days by ELISA; assay type: functional; conditions: HepG2 2.2.15, 144 h; in short: as §2
[29] = test system: Hepatitis B virus; assay: Antiviral activity against Hepatitis B virus infected in human HepG2.2.15 cells assessed as inhibition of HBeAg secretion at 37.5 uM after 6 days by ELISA; assay type: functional; conditions: HepG2 2.2.15, 144 h; in short: as §2
[30] = test system: Hepatitis B virus; assay: Antiviral activity against Hepatitis B virus infected in human HepG2.2.15 cells assessed as inhibition of HBeAg secretion at 300 uM after 9 days by ELISA; assay type: functional; conditions: HepG2 2.2.15, 216 h; in short: as §2
[31] = test system: Hepatitis B virus; assay: Antiviral activity against Hepatitis B virus infected in human HepG2.2.15 cells assessed as inhibition of HBeAg secretion at 150 uM after 9 days by ELISA; assay type: functional; conditions: HepG2 2.2.15, 216 h; in short: as §2
[32] = test system: Hepatitis B virus; assay: Antiviral activity against Hepatitis B virus infected in human HepG2.2.15 cells assessed as inhibition of HBeAg secretion at 75 uM after 9 days by ELISA; assay type: functional; conditions: HepG2 2.2.15, 216 h; in short: as §2
[33] = test system: Hepatitis B virus; assay: Antiviral activity against Hepatitis B virus infected in human HepG2.2.15 cells assessed as inhibition of HBeAg secretion at 37.5 uM after 9 days by ELISA; assay type: functional; conditions: HepG2 2.2.15, 216 h; in short: as §2

COc1ccc(/C=C/C(=O)O/N=C/c2ccco2)cc1OC
CC50 at 216 h [1]: 624 µM | IC50 [2]: 191 µM | Ratio CC50/IC50 [3]: 3.26 | IC50 [4]: 202 µM | Ratio CC50/IC50 [5]: 3.1 | inhibition at 300 µM [6]: 47.2% | inhibition at 150 µM [7]: 39.7% | inhibition at 75 µM [8]: 33.6% | inhibition at 37.5 µM [9]: 19.9% | inhibition at 300 µM [10]: 53.8% | inhibition at 150 µM [11]: 44.2% | inhibition at 75 µM [12]: 36.5% | inhibition at 37.5 µM [13]: 20.8% | inhibition at 300 µM [14]: 55% | inhibition at 150 µM [15]: 47.3% | inhibition at 75 µM [16]: 39.4% | inhibition at 37.5 µM [17]: 21.2% | viability at 300 µM [18]: 103% | viability at 150 µM [19]: 114% | viability at 75 µM [20]: 120% | viability at 37.5 µM [21]: 128% | inhibition at 300 µM [22]: 41.8% | inhibition at 150 µM [23]: 30.4% | inhibition at 75 µM [24]: 18.2% | inhibition at 37.5 µM [25]: 14.1% | inhibition at 300 µM [26]: 48.8% | inhibition at 150 µM [27]: 42% | inhibition at 75 µM [28]: 27.9% | inhibition at 37.5 µM [29]: 20% | inhibition at 300 µM [30]: 56.6% | inhibition at 150 µM [31]: 43.7% | inhibition at 75 µM [32]: 37.3% | inhibition at 37.5 µM [33]: 27%
